An excerpt weighted towards active compounds, which were near 4.4% of everything screened.
EBI2 block: blocks human EBI2 receptor beta-arrestin signaling | P32249 | EBI2 beta-arrestin recruitment, luminescence, 7a,25-OHC stimulated | inhibition, % at 5 µM | 360,000 compounds, 0.81% hits; in the data active = inhibition above about 38%;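 also: enzyme fragment complementation signal reports receptor beta-arrestin coupling in cells; 0% = agonist plus DMSO wells and 100% = wells without agonist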
Target sequence (P32249 whole entry, looked up, the tested form may be a part): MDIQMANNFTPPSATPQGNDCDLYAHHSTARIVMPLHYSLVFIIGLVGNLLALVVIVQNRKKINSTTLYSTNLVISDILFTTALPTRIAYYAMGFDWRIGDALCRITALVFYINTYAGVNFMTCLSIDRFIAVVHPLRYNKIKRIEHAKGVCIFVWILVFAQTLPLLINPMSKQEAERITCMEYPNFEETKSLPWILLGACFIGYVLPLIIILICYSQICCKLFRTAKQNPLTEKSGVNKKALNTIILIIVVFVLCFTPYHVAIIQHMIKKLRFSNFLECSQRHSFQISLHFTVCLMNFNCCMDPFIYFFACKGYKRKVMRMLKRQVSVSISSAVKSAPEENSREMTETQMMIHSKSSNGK
GRIN3A LBD mod: modulators (binders) of human NR3A ligand-binding domain; NR3A LBD differential scanning fluorimetry, Tm shift; 0% = protein alone, 100% = glycine-bound protein; Tm shift relative to glycine control, % at 25 µM; 340,000 compounds, 2.5% hits;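 active = melting temperature shift of at least 10% of the positive control shift, at one fixed dose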
MPTP block: inhibitors of mitochondrial permeability transition pore. isolated mouse mitochondria, Ca2+ swelling absorbance, 30 min. inhibition, % at 10 µM. 360,000 compounds, 1.4% hits;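 active = inhibition of 50% or more, scaled per plate between neutral and stimulator controls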;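 also: 0% = DMSO wells given calcium and 100% = 1 mM EGTA wells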
SENP1 inh: inhibitors of human SENP1 SUMO protease catalytic domain; Q9P0U3; recombinant SENP1 catalytic domain, CyPet-SUMO1-YPet FRET cleavage; inhibition, % at 10 µM; 360,000 compounds, 0.21% hits; AID 624204;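 active = inhibition at least 30% at 10 µM, raw YFP signal under a set limit, fluorescence ratio 0.5 to 1.5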;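 also: 0% = enzyme with DMSO and 100% = no enzyme wells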
Target sequence (Q9P0U3 419-644 limits assumed): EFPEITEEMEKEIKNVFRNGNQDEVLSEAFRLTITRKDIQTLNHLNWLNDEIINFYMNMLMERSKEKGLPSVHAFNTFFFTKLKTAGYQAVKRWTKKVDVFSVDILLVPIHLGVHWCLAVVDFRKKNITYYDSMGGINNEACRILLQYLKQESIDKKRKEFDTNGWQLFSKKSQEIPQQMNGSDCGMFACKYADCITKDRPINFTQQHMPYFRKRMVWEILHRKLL
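Material: hSENP1 catalytic domain, recombinant; medium: Tris pH 8 with BME, BSA, NP40 and catalase; compound: single concentration of 10 µM compound, 0.5% DMSO final; technique: FRET read of cyan and yellow fluorescence; timing: 50 min enzyme reaction, room temperature, light-protected; reagent: SFCypet-SUMO1-SFYpet substrate at 25 nM; control set: no-enzyme low, enzyme-DMSO high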
MPTP counter: mitochondrial membrane potential, counter-screen. shares compounds with MPTP block. isolated mitochondria, Rhodamine 123 fluorescence. inhibition, % at 10 µM. 5,000 compounds, 78% hits; in the data active = inhibition above about 22%;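 also: 0% = DMSO vehicle and 100% = positive control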
MPTP abs DR: dose response confirmation of mitochondrial permeability transition pore inhibitors; shares compounds with MPTP block; isolated mitochondria swelling, absorbance; IC50, µM; 780 compounds, 58% hits; AID 651561; in the data active = IC50 below about 20 µM
MPTP cs DR: MPTP inhibitor counter-screen activity, dose response | shares compounds with MPTP block | isolated mitochondria counterscreen, fluorescence read-out | IC50, µM | 780 compounds, 49% hits; in the data active = IC50 below about 80 µM
* = called active by the depositor; i = inactive; · = not tested or not shown.

SMILES | EBI2 block | GRIN3A LBD mod | MPTP block | SENP1 inh | MPTP counter | others
O=[N+]([O-])c1ccc(N2CCCC(C(F)(F)F)C2)c2ccncc12 (stereo not drawn) | 2.7 | -0.7 | 76.8* | -14.1 | 89.6*
O=c1[nH]sc2cc(F)ccc12 | 4.2 | 4.6 | 2.8 | 1.1 | ·
NS(=O)(=O)c1ccc(N=Nc2c(O)[nH]c(=S)[nH]c2=O)cc1 | -1.3 | 0.4 | 1.4 | -4.8 | ·
CC(NCc1cccc(Cl)c1Cl)C(O)c1ccccc1 (stereo not drawn) | 32.5 | -1.5 | 71.8* | 0.4 | -2.7 | MPTP abs DR=>100;MPTP cs DR=>80
CN1CCC(N(C)c2nc(-c3ccc([N+](=O)[O-])cc3)nc3ccccc23)CC1 | 5.8 | -3.2 | 101.7* | 2.0 | -16.4
COc1ccc2c(c1)[C@@]13CCC=C[C@H]1[C@@H](C2)NCC3 | 8.9 | 0.6 | 55.3* | -0.3 | -5.7 | MPTP abs DR=i;MPTP cs DR=>80
N#CC(C#N)=Cc1ccc(N2CCCC2)cc1 | -6.8 | 2.1 | -0.2 | -34.7 | ·
COC(=O)C1=C(c2ccccc2OCc2ccccc2)C[C@@H]2CC[C@H]1N2C(=O)NCCc1ccc(F)cc1 | 31.2 | -0.8 | 0.6 | 2.1 | ·
CCn1c(=O)n(CC(=O)N2CCC3(CC2)OCCO3)c(=O)c2ccccc21 | -3.1 | 14.0* | -4.2 | 0.7 | ·
CC(=O)c1cn(CCCOc2ccccc2)c2ccccc12 | 18.0 | -1.7 | 81.8* | 1.3 | 56.1*
CN(C)CCOC(=O)c1cn(Cc2ccccc2)c2ccccc12 | -4.3 | -0.8 | 59.0* | 1.1 | -7.7 | MPTP abs DR=17.6*;MPTP cs DR=>80
CCCCn1c(NS(=O)(=O)c2ccccc2)c(C(=O)OCC)c2nc3ccccc3nc21 | 11.4 | -11.1 | 59.4* | -27.5 | 49.9*
Cc1ccc(CN2CCC3CCC(C3)C2)c(O)c1 (stereo not drawn) | 5.0 | -0.6 | -2.0 | -0.3 | ·
O=c1[nH]c(=S)[nH]c(O)c1N=Nc1cc(S(=O)(=O)Nc2ccc(Cl)cc2)ccc1Cl | 6.7 | 12.8* | 4.2 | 4.6 | ·
COC(=O)C1=Nc2ccccc2/C1=C\c1c(O)n(-c2cc(OC)ccc2OC)c(=O)[nH]c1=O | 6.2 | -4.4 | 58.1* | -3.2 | -3.3 | MPTP abs DR=i;MPTP cs DR=>80
COc1ccc2c(c1OC)C(=O)OC2c1c(O)n(C2CCCCC2)c(=O)[nH]c1=O (stereo not drawn) | -11.7 | 1.0 | -1.0 | -1.6 | ·
O=[N+]([O-])c1ccc(N2CCCCC2)c2ncccc12 | 15.3 | 0.0 | -3.9 | -20.0 | ·
Nc1c(C(=O)NCCc2ccccc2)c2nc3ccccc3nc2n1CCN1CCOCC1 | 20.7 | 11.6* | -0.9 | -22.6 | ·
CCC(C)NC(=O)c1c(N)n(Cc2ccc3c(c2)OCO3)c2nc3ccccc3nc12 (stereo not drawn) | 24.1 | 15.0* | 6.0 | -18.4 | ·
O=[N+]([O-])/C=C1\NCCN1Cc1ccc(Cl)nc1 | -10.4 | -0.1 | -2.2 | -0.2 | ·
Nc1c2c(nc3sc4c(c13)CCCCC4)CCCC2 | 6.3 | 0.9 | 88.0* | 0.9 | 80.0*
CCN(CC)c1ccc(/C=C2/C(=O)NC(=O)N(CC3CCCO3)C2=O)cc1 (stereo not drawn) | 4.0 | 9.5 | 11.1 | -11.4 | ·
O=C1/C(=C/c2ccccc2)C[C@@]2(O)[C@H]3Cc4ccc(O)c5c4[C@@]2(CCN3CC2CC2)C1O5 (stereo partly drawn) | 54.6* | 0.9 | -1.9 | 0.0 | ·
COc1ccc(O)c2c(=O)c3c(OC)cc4c(c3oc12)C1C=COC1O4 (stereo not drawn) | 53.1* | -0.5 | -2.0 | 2.4 | ·
C[C@]12C[C@H](O)[C@@H](O)CC1=CCC1C2CC[C@@]2(C)C1CC[C@@H]2O (stereo partly drawn) | -0.8 | 0.5 | 11.0 | 1.7 | ·
SMILES | EBI2 block | GRIN3A LBD mod | MPTP block | SENP1 inh | MPTP counter | others
CC1C(OC(=O)CCC(=O)NC(C)(C)CO)O[C@H]2OC3(C)CC[C@H]4[C@H](C)CCC1C24OO3 (stereo partly drawn) | -16.8 | 0.8 | -0.1 | 2.0 | ·
CCCCNC(=O)Nc1ccc(C(O)(C(=O)OCC)C(F)(F)F)cc1 (stereo not drawn) | -1.0 | 1.4 | -1.2 | 1.2 | ·
CCN(CC)c1ccc(/C=C2\C(=O)NC(=O)N(Cc3ccco3)C2=O)cc1 | -8.8 | 23.6* | 36.6 | -22.4 | ·
CCOc1ccccc1N=C1SCCCN1C | -22.4 | 2.0 | -1.1 | 1.0 | ·
N#Cc1ccccc1OCC(=O)N1CCN(CC(=O)Nc2ccc(F)cc2)CC1 | 11.4 | -0.4 | -1.1 | 1.4 | ·
Cn1nc(-c2ccc(OCC(=O)N3CCN(Cc4ccccc4)CC3)cc2)c2ccccc2c1=O | -7.0 | 1.0 | 72.0* | 0.8 | 43.0*
CCC(C)NC(=O)c1c(N)n(CC2CCCO2)c2nc3ccccc3nc12 (stereo not drawn) | 12.6 | -20.1 | -0.8 | -20.1 | ·
N#CCN1CCN(c2ccc(C(F)(F)F)cc2)CC1 | -14.1 | -9.3 | 0.4 | 0.9 | ·
CCC(=O)c1cn(Cc2ccccc2)c2ccccc12 | -1.5 | -0.6 | -1.3 | 0.6 | ·
CCCCn1c(NC(=O)c2ccc(Br)o2)c(C(=O)OCC)c2nc3ccccc3nc21 | 16.0 | -12.1 | 3.9 | -28.2 | ·
COc1ccc(-c2nc3ccc(C(=O)N4CCC5(CC4)OCCO5)cc3nc2-c2ccc(OC)cc2)cc1 | 6.4 | -1.6 | -0.4 | -40.2 | ·
C[N+](C)(C)CC(=O)O | -0.5 | 13.2* | -3.4 | 1.9 | ·
CC(C)c1onc(C(=O)N2CCC3(CC2)OCCO3)c1[N+](=O)[O-] | -5.8 | 16.3* | 0.3 | 2.1 | ·
N=C(N)c1c(O)n(C2CCCCC2)c(=O)n(C2CCCCC2)c1=O | 17.2 | 18.4* | 17.0 | 0.8 | ·
Cc1c(NS(=O)(=O)c2ccccc2)ccc([N+](=O)[O-])c1Cl | 4.8 | 2.2 | 97.5* | -1.0 | 89.9*
Fc1c(F)c(F)c(N2CCNCC2)c(F)c1F | -6.5 | 0.1 | 26.6 | 0.4 | ·
COc1ccc2c(c1)C13CCN(C)C(C2)C1CCC1(C3)OCCO1 (stereo not drawn) | -7.6 | 1.3 | -0.6 | -1.3 | ·
CCOc1cccc(=NC2CCCCC2)c2c(C)n(C)c(C)c12 | -16.4 | -2.2 | 62.5* | 11.2 | 70.7*
C=CCn1c(O)c(C(C)=NCC2CCCO2)c(=O)[nH]c1=O (stereo not drawn) | -8.5 | 0.5 | 3.0 | -1.9 | ·
Cc1[nH]n(-c2ccccc2)c(=O)c1C(c1ccc([N+](=O)[O-])cc1)c1c(C)[nH]n(-c2ccccc2)c1=O | -11.3 | 8.4 | 96.1* | 2.9 | 75.8*
CC(NCc1ccc(Cl)cc1Cl)C(O)c1ccccc1 (stereo not drawn) | 28.9 | 1.0 | 1.4 | 2.2 | ·
O=C1NC(=O)C(=Cc2ccc(-c3ccccc3[N+](=O)[O-])o2)C(=O)N1 | -7.3 | -2.1 | 50.8* | 1.2 | 46.9*
Ic1ccccc1CN[C@@H]1C2CCN(CC2)[C@@H]1C(c1ccccc1)c1ccccc1 | 4.9 | -4.7 | 87.4* | 4.9 | 0.7
Cc1ccc(C(=O)c2cc(Br)ccc2N)cc1 | 13.5 | -1.9 | 1.4 | -5.2 | ·

High-throughput results: PubChem BioAssay, Sanford-Burnham Center for Chemical Genomics
